This note sets out measurements from PubChem BioAssay.

Calls of active or inactive are those of the source. Unless noted, no stated cut-off is given here; in the data, active means inhibition above about 30%; inactive means the rest.

A short description of experiment [1]: Her2 expression decrease, cell viability multiplex – SKBR3 breast tumor cells, AlphaScreen, ATP viability, primary screen (AID 461;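 active means Her2 level under about 52% in both replicate screens, with viability over 70% of control, limit read from the data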;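 on Her2 level: lower value means less Her2 protein in the cells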;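 on viability: percent of carrier control wells set as 100% viability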). The note with it: SKBR3 Her2 protein level, 18-24 h, measured here: SKBR3 viability, ATP luminescence, at 10 µM. A general note: In Alpha technology, singlet oxygen from a donor bead excites a nearby acceptor bead.
The target of experiment [2] is Receptor tyrosine-protein kinase erbB-2 (Homo sapiens) (UniProt P04626). The description is as above. To be noted: 18-24 h, at 10 µM, stronger effect = lower value.
Experiment [3] can be described thus: reduced viability of SK-BR-3 breast cancer cells – cell-based, 24 h, human, pilot screen (AID 572;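 active means viability at or below 10% of carrier control in both of two separate runs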;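 further: compound exposure lasted between 18 and 24 h rather than exactly 24 h; 100% = carrier-treated control wells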). To be noted: SK-BR-3 viability, CellTiter-Glo luminescence, at 10 µM, stronger effect = lower value. In general terms: ATP-based viability assays read luminescence as a measure of living cells.
Experiment [4] can be described thus: HUVEC growth inhibition – cell-based, human, primary screen (AID 575;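 active means viability at or below 30% in both replicate assays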;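 further: 100% = median of untreated cell wells with 0.1% DMSO on each plate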). To be noted: HUVEC proliferation, CellTiter-Glo luminescence, 72 h; at 10 µM; stronger effect = lower value. An outline of the steps: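 Timing: 72 h treatment at 37 °C; material: HUVEC primary cells; technique: CellTiter-Glo luminescence measuring cellular ATP; controls: vehicle and MePR control wells; measure: percent of median DMSO-control luminescence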

Experiment [5] can be described thus: H69AR cell proliferation blockers – human, duplicate replicates, primary screen (AID 580;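 active means viability at or under a set limit in both replicates, limit being median viability minus 3 SD, cut at about 48% in these data, passing the limit was not always enough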;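 further: 100% = mean luminescence of untreated wells and 0% = no signal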). To be noted: H69AR lung tumor cells viability, ATP luminescence, 72 h; at 10 µM; stronger effect = lower value.
Experiment [6] in a line: MRP1 drug-resistance reversers in H69AR cells – cell-based, doxorubicin co-treatment, pilot screen (AID 601;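 active means viability loss from added drug above about 55%, and viability with drug at most 40%, in both replicates, limit read from the data, passing the limit was not always enough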). To be noted: CellTiter-Glo, 72 h, at 10 µM; for differential viability (reversal): stronger effect = higher value.
A short description of experiment [7]: yeast transport mutant growth inhibition pilot in 384-well plates, post-Golgi transport modulator project (AID 636; in the data active means inhibition above about 31%). To be noted: absorbance 615 nm, about 18 h, stronger effect = higher value.
Experiment [8] can be described thus: growth suppression of yeast trafficking mutant, preliminary HTS, modulators of trafficking downstream of Golgi apparatus project, 1536-format plate, OD 615 nm (AID 637). To be noted: yeast transport mutant growth, absorbance 615 nm, 18 h; stronger effect = higher value.
Setting [9] is: H69AR cells + 2 uM doxorubicin, measured here: viability with 2 uM doxorubicin, stronger effect = lower value.
The mark [10] stands for this setting: H69AR cells, compound alone cytotoxicity.

Receptor tyrosine-protein kinase erbB-2 (Homo sapiens), sequence (P04626 whole entry, looked up): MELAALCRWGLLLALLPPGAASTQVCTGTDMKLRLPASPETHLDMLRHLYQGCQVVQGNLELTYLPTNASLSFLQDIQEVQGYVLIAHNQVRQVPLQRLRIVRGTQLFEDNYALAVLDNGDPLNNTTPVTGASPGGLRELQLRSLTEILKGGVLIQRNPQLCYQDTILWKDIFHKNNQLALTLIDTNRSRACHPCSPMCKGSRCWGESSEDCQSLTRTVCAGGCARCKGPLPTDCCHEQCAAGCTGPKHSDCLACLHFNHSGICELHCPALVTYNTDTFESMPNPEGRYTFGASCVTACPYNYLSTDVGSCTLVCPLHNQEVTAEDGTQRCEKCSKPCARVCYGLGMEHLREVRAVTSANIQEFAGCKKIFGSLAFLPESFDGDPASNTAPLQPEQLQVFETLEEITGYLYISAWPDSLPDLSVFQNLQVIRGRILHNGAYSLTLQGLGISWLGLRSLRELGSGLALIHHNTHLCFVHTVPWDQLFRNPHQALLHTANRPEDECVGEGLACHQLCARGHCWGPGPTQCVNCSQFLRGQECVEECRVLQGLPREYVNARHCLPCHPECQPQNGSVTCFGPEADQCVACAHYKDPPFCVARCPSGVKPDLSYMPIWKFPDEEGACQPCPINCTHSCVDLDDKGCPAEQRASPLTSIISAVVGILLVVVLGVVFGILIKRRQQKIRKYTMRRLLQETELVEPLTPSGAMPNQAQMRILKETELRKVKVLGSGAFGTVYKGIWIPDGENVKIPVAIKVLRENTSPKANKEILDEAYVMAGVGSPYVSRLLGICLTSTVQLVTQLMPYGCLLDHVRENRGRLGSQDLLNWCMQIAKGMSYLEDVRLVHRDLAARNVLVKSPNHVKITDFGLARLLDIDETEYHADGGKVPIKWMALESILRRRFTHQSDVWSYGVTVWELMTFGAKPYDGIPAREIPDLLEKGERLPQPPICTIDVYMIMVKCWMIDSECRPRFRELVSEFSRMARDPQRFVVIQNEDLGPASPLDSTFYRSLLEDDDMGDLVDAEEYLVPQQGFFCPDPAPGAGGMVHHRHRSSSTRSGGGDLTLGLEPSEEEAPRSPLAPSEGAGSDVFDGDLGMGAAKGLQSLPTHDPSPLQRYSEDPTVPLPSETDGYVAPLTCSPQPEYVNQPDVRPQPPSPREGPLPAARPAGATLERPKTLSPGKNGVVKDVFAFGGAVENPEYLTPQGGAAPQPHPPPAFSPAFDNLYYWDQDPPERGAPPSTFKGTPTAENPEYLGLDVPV

In the case of `O=S(=O)(Nc1cccnc1)c1ccc2c(c1)OCCO2`, the viability in experiment [1] was 91.5%; in experiment [3], 91.5% (inactive); in experiment [4], 99.7% (inactive); in experiment [5], 104% (inactive); in experiment [6] (setting [9]), 91.9%; in experiment [6] (setting [10]), 104%. Also, in experiment [2], the Her2 level is 92% (inactive). The differential viability (reversal) in experiment [6] (H69AR cells + 2 uM doxorubicin) is 12.1% (inactive). Also, the inhibition in experiment [7] was -6.97% (inactive); in experiment [8], 3.17% (inactive).

For the molecule `CCn1ncc(C2=NOC(C(=O)NCc3ccc(Cl)cc3)C2)c1C` (stereo not given), the viability was 83.5% in experiment [1]; 83.5% (inactive) in experiment [3]; 38.7% (inactive) in experiment [4]; 24.4% (active) in experiment [5]; 54.2% in experiment [6] (setting [9]); 24.4% in experiment [6] (setting [10]). Further, the Her2 level in experiment [2] was 69.5% (inactive). Moreover, in experiment [6] (H69AR cells + 2 uM doxorubicin), the differential viability (reversal) was -29.8% (inactive). Besides, the inhibition in experiment [7] is -2.89% (inactive); in experiment [8] it was -0.32% (inactive).

In the case of `Cc1cc(Nc2ccccc2F)n2ncnc2n1`, the viability in experiment [1] is 101%; in experiment [3], 101% (inactive); in experiment [4], 99% (inactive); in experiment [5], 97.1% (inactive); in experiment [6] (setting [9]), 88.3%; in experiment [6] (setting [10]), 97.1%. The Her2 level in experiment [2] was 97.5% (inactive). The differential viability (reversal) in experiment [6] (H69AR cells + 2 uM doxorubicin) was 8.83% (inactive). Also, the inhibition in experiment [7] is -0.67% (inactive); in experiment [8] it was 0.16% (inactive).

Regarding `Cc1cc(S(=O)(=O)n2cnc3ccccc32)c(C)cc1Cl`, the viability in experiment [1] is 86.5%; in experiment [3], 86.5% (inactive); in experiment [4] it was 99.1% (inactive); in experiment [5], 102% (inactive); in experiment [6] (setting [9]), 92.4%; in experiment [6] (setting [10]), 102%. Further, the Her2 level in experiment [2] was 120% (inactive). Further, the differential viability (reversal) in experiment [6] (H69AR cells + 2 uM doxorubicin) is 9.41% (inactive). Moreover, the inhibition in experiment [7] is -3.42% (inactive); in experiment [8], -3.97% (inactive).

On to `COc1ccc(-c2nnn(CCc3nn[nH]n3)n2)cc1OC`, for which the viability in experiment [1] is 119%; in experiment [3] it was 119% (inactive); in experiment [4] it was 96.9% (inactive); in experiment [5], 95.5% (inactive); in experiment [6] (setting [9]) it was 99.2%; in experiment [6] (setting [10]), 95.5%. In addition, the Her2 level in experiment [2] was 98.5% (inactive). Also, in experiment [6] (H69AR cells + 2 uM doxorubicin), the differential viability (reversal) was -3.76% (inactive). Also, the figures for the inhibition in experiment [7] and in experiment [8] were -3.6% (inactive) and 9.18% (inactive), respectively.

For the molecule `CCN(C(=O)CN1CCN(c2ccccc2OC)CC1)c1c(N)n(Cc2ccccc2)c(=O)[nH]c1=O`, the viability is 113% in experiment [1]; 113% (inactive) in experiment [3]; 98.7% (inactive) in experiment [4]; 100% (inactive) in experiment [5]; 90.8% in experiment [6] (setting [9]); 100% in experiment [6] (setting [10]). The Her2 level in experiment [2] was 102% (inactive). Further, the differential viability (reversal) in experiment [6] (H69AR cells + 2 uM doxorubicin) is 9.64% (inactive). Moreover, the inhibition in experiment [7] was -8% (inactive); in experiment [8], -0.16% (inactive).

Regarding `COc1ccccc1C(=O)Nc1nc2ccc(S(C)(=O)=O)cc2s1`, the viability in experiment [1] was 89.5%; in experiment [3], 89.5% (inactive); in experiment [4] it was 93.5% (inactive); in experiment [5], 79.5% (inactive); in experiment [6] (setting [9]) it was 85.6%; in experiment [6] (setting [10]) it was 79.5%. Besides, the Her2 level in experiment [2] is 78% (inactive). In addition, the differential viability (reversal) in experiment [6] (H69AR cells + 2 uM doxorubicin) is -6.1% (inactive). Besides, the results for the inhibition in experiment [7] and in experiment [8] were 0.64% (inactive) and -1% (inactive), respectively.

Consider `COc1ccc(C2C=C(c3ccccc3)Nc3ncnn32)cc1` (stereo not given), for which the viability in experiment [1] is 92.5%; in experiment [3], 92.5% (inactive); in experiment [4], 110% (inactive); in experiment [5], 101% (inactive); in experiment [6] (setting [9]), 100%; in experiment [6] (setting [10]), 101%. Further, in experiment [2], the Her2 level is 94.5% (inactive). In addition, in experiment [6] (H69AR cells + 2 uM doxorubicin), the differential viability (reversal) is 1.29% (inactive). For the same molecule, the inhibition is -3.65% (inactive) in experiment [7] and 3.65% (inactive) in experiment [8].

Regarding `O=C(CC(Cc1ccccc1)C(=O)O)NCCc1ccc2c(c1)OCO2` (stereo not given), the viability in experiment [1] is 90.5%; in experiment [3] it was 90.5% (inactive); in experiment [4], 92% (inactive); in experiment [5], 100% (inactive); in experiment [6] (setting [9]), 80.8%; in experiment [6] (setting [10]), 100%. Besides, in experiment [2], the Her2 level was 122% (inactive). In experiment [6] (H69AR cells + 2 uM doxorubicin), the differential viability (reversal) is 19.3% (inactive). In addition, the inhibition was -3.82% (inactive) in experiment [7] and -7.17% (inactive) in experiment [8].

Take `CN(C)c1cccc(NC(=O)CCc2ccccc2)c1`: the viability in experiment [1] was 86%; in experiment [3], 86% (inactive); in experiment [4], 89.9% (inactive); in experiment [5] it was 94.5% (inactive); in experiment [6] (setting [9]) it was 102%; in experiment [6] (setting [10]), 94.5%. Besides, in experiment [2], the Her2 level is 90% (inactive). Further, in experiment [6] (H69AR cells + 2 uM doxorubicin), the differential viability (reversal) was -7.99% (inactive). For the same molecule, the inhibition in experiment [7] is -5.89% (inactive); in experiment [8] it was 2.38% (inactive).

As for `Cn1c(=O)[nH]c(=O)c2c1nc(N1CCCCCC1)n2CCCSc1nc2ccccc2o1`, the viability is 84.5% in experiment [1]; 84.5% (inactive) in experiment [3]; 66.4% (inactive) in experiment [4]; 80.7% (inactive) in experiment [5]; 43.7% in experiment [6] (setting [9]); 80.7% in experiment [6] (setting [10]). Further, the Her2 level in experiment [2] is 80% (inactive). In experiment [6] (H69AR cells + 2 uM doxorubicin), the differential viability (reversal) is 37% (inactive). For the same molecule, the inhibition in experiment [7] is -5.68% (inactive); in experiment [8], 3.97% (inactive).

With `Cc1ccc(-n2c(SCC3CCCCO3)nnc2-c2ccco2)cc1` (stereo not given), the viability in experiment [1] was 89%; in experiment [3], 89% (inactive); in experiment [4], 102% (inactive); in experiment [5], 91.4% (inactive); in experiment [6] (setting [9]), 75.9%; in experiment [6] (setting [10]), 91.4%. In addition, the Her2 level in experiment [2] was 83% (inactive). In experiment [6] (H69AR cells + 2 uM doxorubicin), the differential viability (reversal) was 15.5% (inactive). Besides, the results for the inhibition in experiment [7] and in experiment [8] were 0% (inactive) and -8.5% (inactive), respectively.

On to `CC(=O)N(CCc1ccccc1C)Cc1cc2cc3c(cc2[nH]c1=O)OCO3`, for which the viability is 99% in experiment [1]; 99% (inactive) in experiment [3]; 90.1% (inactive) in experiment [4]; 91.2% (inactive) in experiment [5]; 93.9% in experiment [6] (setting [9]); 91.2% in experiment [6] (setting [10]). Moreover, the Her2 level in experiment [2] is 85.5% (inactive). The differential viability (reversal) in experiment [6] (H69AR cells + 2 uM doxorubicin) was -2.76% (inactive). Also, the inhibition is -2.03% (inactive) in experiment [7] and 4.44% (inactive) in experiment [8].

In the case of `Cc1nnc(SCC(=O)NC(C)(C)C)n1CCc1ccccc1`, the viability in experiment [1] is 93.5%; in experiment [3] it was 93.5% (inactive); in experiment [4] it was 105% (inactive); in experiment [5] it was 95.6% (inactive); in experiment [6] (setting [9]), 91.4%; in experiment [6] (setting [10]) it was 95.6%. For the same molecule, in experiment [2], the Her2 level is 92.5% (inactive). Moreover, in experiment [6] (H69AR cells + 2 uM doxorubicin), the differential viability (reversal) was 4.22% (inactive). The inhibition was -6.53% (inactive) in experiment [7] and 5.65% (inactive) in experiment [8].

As to `CCOC(=O)C1CCN(c2nc3ccccc3nc2C(C#N)C(=O)OC(C)C)CC1` (stereo not given), the viability is 95% in experiment [1]; 95% (inactive) in experiment [3]; 83.9% (inactive) in experiment [4]; 84.2% (inactive) in experiment [5]; 87.6% in experiment [6] (setting [9]); 84.2% in experiment [6] (setting [10]). In addition, in experiment [2], the Her2 level is 124% (inactive). Further, the differential viability (reversal) in experiment [6] (H69AR cells + 2 uM doxorubicin) was -3.45% (inactive). In addition, the inhibition is 1.37% (inactive) in experiment [7] and 4.6% (inactive) in experiment [8].

As for `COc1ccccc1-c1nc(SCc2ccccn2)n[nH]1`, the viability is 104% in experiment [1]; 104% (inactive) in experiment [3]; 98.3% (inactive) in experiment [4]; 97.2% (inactive) in experiment [5]; 91.9% in experiment [6] (setting [9]); 97.2% in experiment [6] (setting [10]). Also, in experiment [2], the Her2 level was 78.5% (inactive). Also, in experiment [6] (H69AR cells + 2 uM doxorubicin), the differential viability (reversal) is 5.32% (inactive). Moreover, the results for the inhibition in experiment [7] and in experiment [8] were -1.89% (inactive) and -2.06% (inactive), respectively.

The viability is a read-out of living cells in per cent, often relative to untreated cells. The inhibition is the relative decrease from the control value, in per cent.
